The results in this text go back to ChEMBL document CHEMBL2321796, “Synthesis of 8-hydroxyquinoline derivatives as novel antitumor agents” (ACS Med Chem Lett, 2013).

For series [1], the system named is K562. Kind of series: Cytotoxicity against human K562 cells at 50 ug/ml after 48 hrs by MTS assay relative to control. The series is classed as functional. The gist of the method: (§1)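 Single-concentration screen at 50 μg/mL against T-47D and K562 cells, activity expressed relative to a vehicle control set at 100. Means ± SDs from triplicated experiments.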
Background: Tetrazolium assays rely on reduction of a dye to a coloured formazan, in cell work by metabolically active cells.

The subject of series [2] is T47D. Kind of series: Cytotoxicity against human T47D cells at 50 ug/ml after 48 hrs by MTS assay relative to control. Format: functional. The method in brief:
as §1

The next series deals with SAOS-2. Kind of series: Cytotoxicity against human Saos2 cells after 48 hrs by MTS assay. The series is classed as functional. The gist of the method:
(§2)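 MTS assay on cancer cell lines and nontumor NIH3T3 cells. MTS50 is the concentration giving 50% reduction of MTS signal versus control. Dose-response tests run in triplicate over three independent experiments, means ± SDs against vehicle control.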

The test system of series [3] is T47D. Kind of series: Inhibition of colony formation in human T47D cells at 50 ug/ml after 24 hrs by anchorage-dependent clonogenicity assay. The series is classed as functional, cell-based. The gist of the method:
(§3)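 Anchorage-dependent clonogenicity assay on K562 and T47D cells. Treatment at 50 μg/mL for 24 h, then colony formation scored as percent inhibition versus vehicle control.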

Series [4] has as its system Hs-578T. Kind of series: Cytotoxicity against human Hs578T cells after 48 hrs by MTS assay. Format: functional. The gist of the method:
as §2

The subject of series [5] is Hs-578T. Kind of series: Induction of morphological changes in human Hs578T cells at 50 ug/ml. The series is classed as functional, cell-based.
Series [6] is described as follows: Down regulation of CCL5 gene expression in human KYSE-150 cells at 8.5 ug/ml after 48 hrs. The series is classed as functional, cell-based. The gist of the method:
(§4)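 KYSE150 esophageal cancer cells treated with 8.5 μg/mL for 48 h alongside a vehicle control. Total RNA extracted and gene expression change expressed as percent change in detection signal versus control.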

Series [7] can be described thus: Cytotoxicity against human Hep3B cells after 48 hrs by MTS assay. The series is classed as functional, Hep 3B2. The gist of the method: as §2
The test system of the next series is SK-HEP1. Kind of series: Cytotoxicity against human SKHEP1 cells after 48 hrs by MTS assay. Format: functional. The gist of the method:
as §2

The subject of series [8] is T47D. Kind of series: Ratio of CDDP IC50 to compound IC50 for human T47D cells. The series is classed as functional.
Series [9] has as its system T47D. Kind of series: Cytotoxicity against human T47D cells after 48 hrs by MTS assay. Format: functional. The method in brief: as §2
A short description of series [10]: Cytotoxicity against mouse NIH/3T3 cells after 48 hrs by MTS assay. The series is classed as cell-based, NIH3T3. To be noted: read-out: MTS50. The gist of the method:
as §2

A further series relates to A549. Kind of series: Cytotoxicity against human A549 cells after 48 hrs by MTS assay. The series is classed as functional. The gist of the method: as §2
Series [11] concerns MDA-MB-231. Kind of series: Induction of morphological changes in human MDA-MB-231 cells at 50 ug/ml. Format: functional, cell-based.
In series [12] the test system is MDA-MB-231. Kind of series: Cytotoxicity against human MDA-MB-231 cells after 48 hrs by MTS assay. Format: functional. The gist of the method: as §2
Series [13] relates to K562. Kind of series: Inhibition of colony formation in human K562 cells at 50 ug/ml after 24 hrs by anchorage-dependent clonogenicity assay. Format: functional, cell-based. The gist of the method: as §3
For series [14], the system named is Mus musculus. Kind of series: Toxicity in human Hep3B cells xenografted athymic nude mouse assessed as changes in histological appearance of vital organs at 10 mg/kg, ip qd for 8 days by ematoxylin and eosin staining. Format: organism-based, Hep 3B2. Also noted: dose 10 mg/kg, route intraperitoneal. The settings on record: in vivo, 192 h. The gist of the method:
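Human Hep3B hepatocellular carcinoma cells grown as subcutaneous xenografts in athymic nude mice, five per group, given daily intraperitoneal injection at 10 mg/kg/day alongside vehicle controls. After 8 days of treatment, vital organs were collected, stained with hematoxylin and eosin, and examined for tissue damage at the histological level.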

The test system of series [15] is T47D. Kind of series: Induction of morphological changes in human T47D cells at 50 ug/ml. Format: functional, cell-based.
Series [16] concerns Mus musculus. Kind of series: Toxicity in human Hep3B cells xenografted athymic nude mouse assessed as mortality at 10 mg/kg, ip qd for 8 days. The settings on record: in vivo, 192 h. Also noted: dose 10 mg/kg, route intraperitoneal. Format: organism-based, Hep 3B2. The gist of the method: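 Athymic nude mice bearing subcutaneous human Hep3B hepatocellular carcinoma xenografts, five per group, received 10 mg/kg/day intraperitoneally once daily, with a vehicle-treated control group. Deaths were recorded over the treatment period.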
On the technique in general: A xenograft is tissue or cells of one species grown in another, often human tumour cells in immunodeficient mice.

Series [17] is described as follows: Up-regulation of CLGN gene expression in human KYSE-150 cells at 8.5 ug/ml after 48 hrs. Format: functional, cell-based. The gist of the method:
as §4

Series [18] in a line: Solubility of the compound in physiological saline. Format: physicochemical. The settings on record: buffer.
A further series has as its system Hep 3B2. Kind of series: Antitumor activity against human Hep3B cells xenografted in athymic nude mouse assessed as disappearance of tumor at 10 mg/kg, ip qd for 8 days. The series is classed as functional, organism-based. Also noted: dose 10 mg/kg. The settings on record: in the assay text read “for 9 days” for “for 8 days”. The gist of the method:
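Subcutaneous Hep3B hepatocellular carcinoma xenografts in athymic nude mice, five per group, vehicle control group. Dosing 10 mg/kg/day by daily intraperitoneal injection, 9 days. Tumor volume (mm3) followed, given as mean + SD, Student's t test. Vital organs examined by hematoxylin and eosin histology.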

Series [19] has as its system K562. Kind of series: Cytotoxicity against human K562 cells after 48 hrs by MTS assay. Format: functional. The gist of the method: as §2

≈ marks a conversion by molar mass, not a printed value. Calls of active or inactive are those of the source. No cut-off for these calls is given here.

`N#Cc1ccc2cccc(O)c2n1`: the Activity in the series on K562 [1] came out at 23.08%; with T47D [2] it was 72.92%.
The like results for `COc1cccc2ccc(C)nc12` were, in that order, 27.15% and 37.92%.
On to `O=Cc1ccc2cccc(O)c2n1`, for which the MTS50 with SAOS-2 was 12.5 µg/mL; in the series on Hs-578T [4], 12.5 µg/mL; in [7], 6.25 µg/mL; in the series with SK-HEP1, 12.5 µg/mL; with T47D [9], 12.5 µg/mL; with A549, >50 µg/mL. Also, the MTS50 in the series with MDA-MB-231 [12] and with K562 [19] was 12.5 µg/mL in each case. For the same compound, the inhibition entry in the series with T47D [3] and in the series with K562 [13] was “Dose-dependent effect” each time. In addition, the Activity is 7% in the series with K562 [1]; 53.4% in series [6]; 8.37% in the series on T47D [2]; “Non-toxic” in the series on Mus musculus [14]; “Non-toxic” with Mus musculus [16]; 65.4% in series [17]. For the same compound, the outcome in the series with Hs-578T [5], in the series on MDA-MB-231 [11], in the series on T47D [15] and in the series with Hep 3B2 was Active. In addition, the “Ratio IC50” value with T47D [8] was 4. The CC50 at 48 h in series [10] was 7 µg/mL (≈ 40.4 µM). The solubility result in series [18] is recorded as “Insoluble”.
On to `Cc1ccc2cccc(OCCN3CCCCC3)c2n1`, for which the Activity is on record as 27.43% in the series with K562 [1] and 69.2% in the series with T47D [2].
The like results for `Cc1ccc2cccc(O)c2n1` [8-HYDROXY QUINALDINE] were, in that order, 34.46% and 46.54%.
The like results for `Oc1cccc2cccnc12` [OXYQUINOLINE] were, in that order, 26.66% and 52.6%.
The matching figures for `CCOc1cccc2ccc(C)nc12`: 21.38% and 63.43%.
